From ChEMBL document CHEMBL1124260, “Synthesis and antitumor activity of quaternary ellipticine glycosides, a series of novel and highly active antitumor agents” (1988)
“And” between values parts separate entries of the source, which are not always exact repeats. Identical values can stand only once.

What was measured:
[1] = tested on: Mus musculus; experiment: Antitumor activity against ip implanted L1210 leukemia in mouse after ip administration of 20 mg/kg for 5 days expressed as increase in mean life span; type: functional; conditions: 120 h, route intraperitoneal
Procedure, shortened: (§1)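 Drug was dissolved in 0.9% NaCl, diluted just before use and given ip once daily for 5 consecutive days, starting 24 h after transplant. ILS % = mean survival time of treated vs control mice, observed for 80 days.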

[2] = tested on: Mus musculus; experiment: Antitumor activity against ip implanted L1210 leukemia in mouse after ip administration of 40 mg/kg for 5 days expressed as increase in mean life span; type: functional; conditions: 120 h, route intraperitoneal; procedure, shortened: as §1
[3] = tested on: Mus musculus; experiment: Number of survivors out of 6 ip-ip implanted EAC leukemia mouse tested after 80 days at 20 mg/kg; type: functional
Procedure, shortened: (§2)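 Drug dissolved and diluted in saline just before use, given ip for 5 consecutive days starting 24 h after implant. Six mice per dose. Survivors counted at 80 days; ILS % taken from mean survival time of treated vs control mice.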

[4] = tested on: Mus musculus; experiment: Effect on ip implanted sarcoma 180 by ip administration for 5 days at 80 mg/kg was measured as increase in mean life span; type: functional; conditions: Sarcoma-180, ip, 120 h, route intraperitoneal
Procedure, shortened: (§3)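 Saline-dissolved drug was dosed ip daily for 5 consecutive days starting 24 h later. Readout was ILS % (mean survival time of treated vs control) over an 80-day observation.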

[5] = tested on: Mus musculus; experiment: Inhibition of sc implanted syngeneic colon 38 carcinoma by ip administration at 50 mg/kg was on 1, 3, 5, 7, 9 days measured as inhibition ratio; type: functional; conditions: route subcutaneous
Procedure, shortened: (§4)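 Tumor homogenate (70 mg) implanted into the axillary region of female BDF1 mice. Drug dissolved in 0.9% NaCl and diluted with saline just before use, then given ip on days 1, 3, 5, 7 and 9. Tumor length and width were measured by caliper on day 20 after inoculation and converted to estimated weight. Result reported as treated vs control tumor weight, T/C %.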

[6] = tested on: Mus musculus; experiment: Number of survivors out of 6 ip implanted sarcoma 180 leukemia mouse tested after 80 days at 80 mg/kg; type: functional; conditions: route intraperitoneal; procedure, shortened: as §2
[7] = tested on: Mus musculus; experiment: Effect on ip implanted syngeneic B16 melanoma by ip administration for 9 days at 5 mg/kg was measured as increase in mean life span; conditions: 216 h
[8] = tested on: Mus musculus; experiment: Inhibition of sc implanted syngeneic colon 38 carcinoma by ip administration at 20 mg/kg was on 1, 3, 5, 7, 9 days measured as inhibition ratio; type: functional; conditions: route subcutaneous; procedure, shortened: as §4
[9] = tested on: Mus musculus; experiment: Number of survivors out of 6 ip implanted P388 leukemia mouse tested after 80 days at 20 mg/kg; type: functional; conditions: route intraperitoneal
Procedure, shortened: (§5)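 P388 leukemia, 10^6 ascitic cells implanted ip in female BDF1 mice. Drug in saline given ip for 5 consecutive days from 24 h after transplant. Groups of six per dose level. Survivors/total recorded at the 80-day end of observation; ILS % from treated/control mean survival time.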

[10] = tested on: Mus musculus; experiment: Number of survivors out of 6 ip-iv implanted P388 leukemia mouse tested after 80 days at 20 mg/kg; type: functional
Procedure, shortened: (§6)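 Female BDF1 mice bearing ip-implanted leukemia: 10^5 cells for L1210, 10^6 cells for P388. Drug dissolved in saline, given iv for 5 consecutive days beginning 24 h post-implant. Six mice per dose. Survivors scored at 80 days; ILS % from mean survival time relative to controls.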

[11] = tested on: Mus musculus; experiment: Antitumor activity against ip implanted P388 leukemia in mouse after iv administration of 10 mg/kg for 5 days expressed as increase in mean life span; conditions: 120 h
[12] = tested on: Mus musculus; experiment: Antitumor activity against iv implanted L1210 leukemia in mouse after ip administration of 10 mg/kg for 5 days expressed as increase in mean life span; type: functional
[13] = tested on: Mus musculus; experiment: Effect on ip implanted sarcoma 180 by ip administration for 5 days at 20 mg/kg was measured as increase in mean life span; type: functional; conditions: Sarcoma-180, ip, 120 h, route intraperitoneal; procedure, shortened: as §3
[14] = tested on: Mus musculus; experiment: Antitumor activity against ip implanted L1210 leukemia in mouse after ip administration of 1.25 mg/kg for 5 days expressed as increase in mean life span; type: functional; conditions: 120 h, route intraperitoneal; procedure, shortened: as §1
[15] = tested on: Mus musculus; experiment: Number of survivors out of 6 ip-ip implanted EAC leukemia mouse tested after 80 days at 40 mg/kg; type: functional; procedure, shortened: as §2
[16] = tested on: Mus musculus; experiment: Number of survivors out of 6 ip-ip implanted L1210 leukemia mouse tested after 80 days at 20 mg/kg; type: functional
Procedure, shortened: (§7)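 Female BDF1 mice implanted ip with ascitic fluid holding 10^5 L1210 cells. Saline-dissolved drug given ip daily on days 1-5, starting 24 h after implant. Six mice per dose group, followed 80 days. Survivors/total counted at day 80; ILS % from mean survival time vs controls.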

[17] = tested on: Mus musculus; experiment: Effect on ip implanted EAC by ip administration for 5 days at 40 mg/kg was measured as increase in mean life span; type: functional; conditions: 120 h, route intraperitoneal
Procedure, shortened: (§8)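 Drug in 0.9% NaCl was given ip for 5 consecutive days from 24 h after inoculation. ILS % came from treated vs control mean survival time, followed for 80 days.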

[18] = tested on: Mus musculus; experiment: Antitumor activity against ip implanted L1210 leukemia in mouse after ip administration of 30 mg/kg for 5 days expressed as increase in mean life span; type: functional; conditions: Mus musculus, L1210, ip, 120 h, route intraperitoneal; procedure, shortened: as §1
[19] = tested on: Mus musculus; experiment: Number of survivors out of 6 ip implanted sarcoma 180 leukemia mouse tested after 80 days at 40 mg/kg; type: functional; conditions: route intraperitoneal; procedure, shortened: as §2
[20] = tested on: Mus musculus; experiment: Effect on ip implanted EAC by ip administration for 5 days at 80 mg/kg was measured as increase in mean life span; type: functional; conditions: 120 h, route intraperitoneal; procedure, shortened: as §8
[21] = tested on: Mus musculus; experiment: Number of survivors out of 6 ip implanted P388 leukemia mouse tested after 80 days at 10 mg/kg; type: functional; conditions: route intraperitoneal; procedure, shortened: as §5
[22] = tested on: Mus musculus; experiment: Effect on ip implanted EAC by ip administration for 5 days at 5 mg/kg was measured as increase in mean life span; type: functional; conditions: 120 h, route intraperitoneal; procedure, shortened: as §8
[23] = tested on: Mus musculus; experiment: Inhibition of sc implanted syngeneic colon 38 carcinoma by ip administration at 40 mg/kg was on 1, 3, 5, 7, 9 days measured as inhibition ratio; type: functional; conditions: route subcutaneous; procedure, shortened: as §4
[24] = tested on: Mus musculus; experiment: Number of survivors out of 6 ip-ip implanted L1210 leukemia mouse tested after 80 days at 40 mg/kg; type: functional; procedure, shortened: as §7
[25] = tested on: Mus musculus; experiment: Effect on ip implanted EAC by ip administration for 5 days at 10 mg/kg was measured as increase in mean life span; type: functional; conditions: 120 h, route intraperitoneal; procedure, shortened: as §8
[26] = tested on: Mus musculus; experiment: Effect on ip implanted EAC by ip administration at 20 mg/kg was for 5 days measured as increase in mean life span; type: functional; conditions: 120 h, route intraperitoneal; procedure, shortened: as §8
[27] = tested on: Mus musculus; experiment: Antitumor activity against ip implanted L1210 leukemia in mouse after ip administration of 10 mg/kg for 5 days expressed as increase in mean life span; type: functional; conditions: Mus musculus, L1210, ip, 120 h, route intraperitoneal; procedure, shortened: as §1
[28] = tested on: Mus musculus; experiment: Effect on ip implanted sarcoma 180 by ip administration for 5 days at 40 mg/kg was measured as increase in mean life span; type: functional; conditions: Sarcoma-180, ip, 120 h, route intraperitoneal; procedure, shortened: as §3
[29] = tested on: Mus musculus; experiment: Number of survivors out of 6 ip implanted EAC leukemia mouse tested after 80 days at 10 mg/kg; type: functional; conditions: route intraperitoneal; procedure, shortened: as §2
[30] = tested on: Mus musculus; experiment: Effect on ip implanted sarcoma 180 by ip administration for 5 days at 10 mg/kg was measured as increase in mean life span; type: functional; conditions: Sarcoma-180, ip, 120 h, route intraperitoneal; procedure, shortened: as §3
[31] = tested on: Mus musculus; experiment: Antitumor activity against iv implanted L1210 leukemia in mouse after ip administration of 20 mg/kg for 5 days expressed as increase in mean life span; type: functional
[32] = tested on: Mus musculus; experiment: Antitumor activity against ip implanted P388 leukemia in mouse after iv administration of 20 mg/kg for 5 days expressed as increase in mean life span; conditions: 120 h
[33] = tested on: Mus musculus; experiment: Antitumor activity against ip implanted L1210 leukemia in mouse after ip administration of 5 mg/kg for 5 days expressed as increase in mean life span; type: functional; conditions: Mus musculus, L1210, ip, 120 h, route intraperitoneal; procedure, shortened: as §1
[34] = tested on: Mus musculus; experiment: Number of survivors out of 6 ip implanted L1210 leukemia mouse, tested after 80 days at 30 mg/kg; type: functional; conditions: route intraperitoneal; procedure, shortened: as §7
[35] = tested on: Mus musculus; experiment: Effect on ip implanted syngeneic B16 melanoma by ip administration of 20 mg/kg for 9 days measured as increase in mean life span; conditions: 216 h
[36] = tested on: Mus musculus; experiment: Inhibition of sc implanted syngeneic colon 38 carcinoma by ip administration at 30 mg/kg was on 1, 3, 5, 7, 9 days measured as inhibition ratio; type: functional; conditions: route subcutaneous; procedure, shortened: as §4
[37] = tested on: Mus musculus; experiment: Number of survivors out of 6 ip-ip implanted EAC leukemia mouse tested after 80 days at 80 mg/kg; type: functional; procedure, shortened: as §2
[38] = tested on: Mus musculus; experiment: Number of survivors out of 6 ip-iv implanted L1210 leukemia mouse tested after 80 days at 30 mg/kg; type: functional; procedure, shortened: as §6
[39] = tested on: Mus musculus; experiment: Effect on ip implanted syngeneic B16 melanoma by ip administration for 9 days at 2.5 mg/kg was measured as increase in mean life span; conditions: 216 h
[40] = tested on: Mus musculus; experiment: Antitumor activity against ip implanted L1210 leukemia in mouse after iv administration of 30 mg/kg for 5 days expressed as increase in mean life span; conditions: 120 h
[41] = tested on: Mus musculus; experiment: Number of survivors out of 6 ip implanted P388 leukemia mouse tested after 80 days at 40 mg/kg; type: functional; conditions: route intraperitoneal; procedure, shortened: as §5
[42] = tested on: Mus musculus; experiment: Effect on ip implanted syngeneic B16 melanoma by ip administration for 9 days at 10 mg/kg was measured as increase in mean life span; conditions: 216 h

In the case of Cc1c2cc[n+]([C@@H]3OC[C@H](O)[C@H](O)[C@H]3O)cc2c(C)c2c1[nH]c1ccc(O)cc12.[Br-], the ILS at 20 mg/kg [1] is reported as greater than 251%, the ILS at 40 mg/kg [2] is reported as greater than 713% and the “Cures@ 20mg/kg” value [3] is reported as 1. For the same molecule, the ILS at 80 mg/kg [4] was greater than 353%, the “T/C @ 50mg/kg” value [5] was 4% and the “Cures@ 80 mg/kg” value [6] was 2. The ILS at 5 mg/kg [7] was 44%, the “T/C @ 20mg/kg” value [8] was 66% and the Cures [9] was 3. The Cures [10] was 2, the ILS at 10 mg/kg [11] was 83% and the ILS [12] was 82% and >214%. The ILS at 20 mg/kg [13] was 282%, the ILS at 1.25 mg/kg [14] was 37% and the “Cures@ 40mg/kg” value [15] was 5. The Cures [16] was 1, the ILS at 40 mg/kg [17] was greater than 518% and the ILS at 30 mg/kg [18] was greater than 860%. The “Cures@ 40mg/kg” value [19] was 2, the ILS at 80 mg/kg [20] was greater than 492% and the Cures [21] was 1. The ILS at 5 mg/kg [22] was 95%, the “T/C @ 40mg/kg” value [23] was 7% and the Cures [24] was 4. The ILS at 10 mg/kg [25] was greater than 297%, the ILS at 20 mg/kg [26] was greater than 338% and the ILS at 10 mg/kg [27] was 113%. For the same molecule, the ILS at 40 mg/kg [28] was greater than 339%, the “Cures@ 10mg/kg” value [29] was 1 and the ILS at 10 mg/kg [30] was 117%. For the same molecule, the ILS [31] was 198% and >549%, the ILS at 20 mg/kg [32] was greater than 394% and the ILS at 5 mg/kg [33] was 57%. For the same molecule, the Cures [34] was 5, the ILS at 20 mg/kg [35] was 60% and the “T/C @ 30mg/kg” value [36] was 59%. For the same molecule, the Cures [37] was 5, the Cures [38] was 2 and the ILS at 2.5 mg/kg [39] was 38%. It also gave an ILS at 30 mg/kg [40] greater than 344%, a Cures [41] of 6 and an ILS at 10 mg/kg [42] of 46%.
